Test results taken from ChEMBL document CHEMBL1145425, “Antitumor agents 259. Design, syntheses, and structure-activity relationship study of desmosdumotin C analogs” (2007).
Values after ≈ are worked out from the molar mass of the structure shown.

How the values were obtained:
A-431 = experiment: Cytotoxicity against human A431 cells; type: functional; conditions: read-out: ED50 (the source's name)
Method in brief: (§1)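 Sulforhodamine B growth assay. Lines kept in RPMI-1640 with 25 mM HEPES, 0.25% sodium bicarbonate, 10% FBS and kanamycin. Trypsinized cells seeded at 1500–7500 per well, with compound added from DMSO-diluted stock. After 3 days, attached cells fixed with cold 50% TCA, stained with 0.4% SRB, dye solubilized, absorbance read at 562 nm. ED50 is 50% growth reduction, averaged over at least three independent determinations.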

1A9 = experiment: Cytotoxicity against human 1A9 cells; type: functional; conditions: read-out: ED50 (the source's name); method in brief: as §1
HUVEC [1] = experiment: Antiangiogenesis activity against HUVEC; type: functional; conditions: Homo sapiens, read-out: ED50 (the source's name)
Method in brief: (§2)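 HUVEC seeded at 1.5×10^3 per well in EGM-2; after 24 h (day zero) compound added in EGM-2 at 2× the desired concentration. Day-zero plate stained with crystal violet. Remaining plates kept 72 h at 37 °C, then stained with 0.5% crystal violet in 20% MeOH. Dye eluted with 1:1 EtOH:0.1 M sodium citrate and read at 540 nm. Run per the NCI Angiogenesis Resource Center protocol.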

KB [2] = experiment: Cytotoxicity against human KB cells; type: functional; conditions: read-out: ED50 (the source's name); method in brief: as §1
HUVEC [3] = experiment: Cytotoxicity against HUVEC; type: functional; conditions: Homo sapiens, read-out: ED50 (the source's name); method in brief: as §2
KB [4] = experiment: Cytotoxicity against human vincristine-resistant KB cells; type: functional; conditions: read-out: ED50 (the source's name); method in brief: as §1
A549 = experiment: Cytotoxicity against human A549 cells; type: functional; conditions: read-out: ED50 (the source's name); method in brief: as §1
HCT-8 = experiment: Cytotoxicity against human HCT8 cells; type: functional; conditions: read-out: ED50 (the source's name); method in brief: as §1
PC-3 = experiment: Cytotoxicity against human PC3 cells; type: functional; conditions: read-out: ED50 (the source's name); method in brief: as §1
[5] = Selectivity ratio of ED50 for KB cells to ED50 for KB-VIN cells; type: functional, Homo sapiens

COC1=C(C)C(O)=C(C(=O)/C=C/c2ccccc2)C(=O)C1(C)C [DESMOSDUMOTIN C]
EC50 (A-431): 5.1 µg/mL (≈ 16.3 µM)
EC50 (1A9): 3.5 µg/mL (≈ 11.2 µM)
EC50 (HUVEC [1]): < 4 µg/mL
EC50 (KB [2]): 4 µg/mL (≈ 12.8 µM)
EC50 (HUVEC [3]): 2.1 µg/mL (≈ 6.72 µM)
EC50 (KB [4]): 3 µg/mL (≈ 9.6 µM)
EC50 (A549): 3.5 µg/mL (≈ 11.2 µM)
EC50 (HCT-8): 3.7 µg/mL (≈ 11.8 µM)
EC50 (PC-3): 11.1 µg/mL (≈ 35.5 µM)

COC1=C(C)C(=O)/C(=C(O)/C=C/c2c(C)cc(C)cc2C)C(=O)C1(C)C
EC50 (A-431): 20 µg/mL (≈ 56.4 µM)
EC50 (1A9): 6.2 µg/mL (≈ 17.5 µM)
EC50 (KB [2]): > 20 µg/mL
Ratio ED50 [5]: >5
EC50 (KB [4]): 1.84 µg/mL (≈ 5.19 µM)
EC50 (A549): 8 µg/mL (≈ 22.6 µM)
EC50 (HCT-8): 8.4 µg/mL (≈ 23.7 µM)
EC50 (PC-3): > 20 µg/mL

COC1=C(C)C(=O)/C(=C(O)/C=C/c2ccccc2OC)C(=O)C1(C)C
EC50 (A-431): 6.6 µg/mL (≈ 19.3 µM)
EC50 (1A9): 2.5 µg/mL (≈ 7.3 µM)
EC50 (HUVEC [1]): < 4 µg/mL
EC50 (KB [2]): 3.3 µg/mL (≈ 9.64 µM)
EC50 (HUVEC [3]): 1.7 µg/mL (≈ 4.97 µM)
EC50 (KB [4]): 2.8 µg/mL (≈ 8.18 µM)
EC50 (A549): 2.4 µg/mL (≈ 7.01 µM)
EC50 (HCT-8): 4.1 µg/mL (≈ 12 µM)
EC50 (PC-3): 15.6 µg/mL (≈ 45.6 µM)

CCCC1=C(OC)C(CCC)(CCC)C(=O)/C(=C(O)\C=C\c2ccc(Br)cc2)C1=O
EC50 (A-431): 1.2 µg/mL (≈ 2.52 µM)
EC50 (1A9): 0.9 µg/mL (≈ 1.89 µM)
EC50 (KB [2]): 0.9 µg/mL (≈ 1.89 µM)
EC50 (KB [4]): 0.9 µg/mL (≈ 1.89 µM)
EC50 (A549): 1 µg/mL (≈ 2.1 µM)
EC50 (HCT-8): 1.3 µg/mL (≈ 2.73 µM)
EC50 (PC-3): 2.3 µg/mL (≈ 4.84 µM)

COC1=C(C)C(=O)/C(=C(O)/C=C/c2c(C)cccc2C)C(=O)C1(C)C
EC50 (A-431): 10.1 µg/mL (≈ 29.7 µM)
EC50 (HUVEC [1]): < 4 µg/mL
EC50 (KB [2]): 7.1 µg/mL (≈ 20.9 µM)
EC50 (HUVEC [3]): 3 µg/mL (≈ 8.81 µM)
EC50 (KB [4]): 2.1 µg/mL (≈ 6.17 µM)
EC50 (A549): 8.3 µg/mL (≈ 24.4 µM)
EC50 (HCT-8): 7.8 µg/mL (≈ 22.9 µM)
EC50 (PC-3): 17.1 µg/mL (≈ 50.2 µM)

COC1=C(C)C(=O)/C(=C(O)/C=C/c2cccs2)C(=O)C1(C)C
EC50 (A-431): 10.8 µg/mL (≈ 33.9 µM)
EC50 (1A9): 4 µg/mL (≈ 12.6 µM)
EC50 (HUVEC [1]): < 4 µg/mL
EC50 (KB [2]): 5.5 µg/mL (≈ 17.3 µM)
EC50 (HUVEC [3]): 2.5 µg/mL (≈ 7.85 µM)
EC50 (KB [4]): 3.4 µg/mL (≈ 10.7 µM)
EC50 (A549): 4.5 µg/mL (≈ 14.1 µM)
EC50 (HCT-8): 8.6 µg/mL (≈ 27 µM)
EC50 (PC-3): 18.2 µg/mL (≈ 57.2 µM)

COC1=C(C)C(=O)/C(=C(O)/C=C/c2ccc(Br)cc2)C(=O)C1(C)C
EC50 (A-431): 9 µg/mL (≈ 23 µM)
EC50 (1A9): 1.1 µg/mL (≈ 2.81 µM)
EC50 (HUVEC [1]): < 4 µg/mL
EC50 (KB [2]): 1.7 µg/mL (≈ 4.34 µM)
EC50 (HUVEC [3]): 3.6 µg/mL (≈ 9.2 µM)
EC50 (KB [4]): 1.9 µg/mL (≈ 4.86 µM)
EC50 (A549): 1.4 µg/mL (≈ 3.58 µM)
EC50 (HCT-8): 7.4 µg/mL (≈ 18.9 µM)
EC50 (PC-3): 17.7 µg/mL (≈ 45.2 µM)

COC1=C(C)C(=O)/C(=C(O)/C=C/c2cccc(OC)c2)C(=O)C1(C)C
EC50 (A-431): 4.5 µg/mL (≈ 13.1 µM)
EC50 (1A9): 2.9 µg/mL (≈ 8.47 µM)
EC50 (HUVEC [1]): < 4 µg/mL
EC50 (KB [2]): 3.3 µg/mL (≈ 9.64 µM)
EC50 (HUVEC [3]): 1.6 µg/mL (≈ 4.67 µM)
EC50 (KB [4]): 2.4 µg/mL (≈ 7.01 µM)
EC50 (A549): 2.8 µg/mL (≈ 8.18 µM)
EC50 (HCT-8): 2.9 µg/mL (≈ 8.47 µM)
EC50 (PC-3): 14.3 µg/mL (≈ 41.8 µM)

CCC1=C(OC)C(C)(C)C(=O)C(C(=O)/C=C/c2ccccc2)=C1O
EC50 (A-431): 13.8 µg/mL (≈ 42.3 µM)
EC50 (1A9): 3.8 µg/mL (≈ 11.6 µM)
EC50 (KB [2]): 4.3 µg/mL (≈ 13.2 µM)
Ratio ED50 [5]: 14.3
EC50 (KB [4]): 0.3 µg/mL (≈ 0.919 µM)
EC50 (A549): 5.5 µg/mL (≈ 16.9 µM)
EC50 (HCT-8): 9.4 µg/mL (≈ 28.8 µM)
EC50 (PC-3): 18.9 µg/mL (≈ 57.9 µM)

COC1=CC(O)=C(C(=O)/C=C/c2ccccc2)C(=O)C1(C)C
EC50 (A-431): 7 µg/mL (≈ 23.5 µM)
EC50 (1A9): 3.6 µg/mL (≈ 12.1 µM)
EC50 (KB [2]): 4.1 µg/mL (≈ 13.7 µM)
EC50 (HUVEC [3]): > 20 µg/mL
EC50 (KB [4]): 2.9 µg/mL (≈ 9.72 µM)
EC50 (A549): > 5 µg/mL
EC50 (HCT-8): 3.3 µg/mL (≈ 11.1 µM)
EC50 (PC-3): 14.2 µg/mL (≈ 47.6 µM)

COC1=C(C)C(=O)/C(=C(O)/C=C/c2ccc(C)cc2)C(=O)C1(C)C
EC50 (A-431): 5.1 µg/mL (≈ 15.6 µM)
EC50 (HUVEC [1]): < 4 µg/mL
EC50 (KB [2]): 3.9 µg/mL (≈ 11.9 µM)
EC50 (HUVEC [3]): 2.4 µg/mL (≈ 7.35 µM)
EC50 (KB [4]): 1.9 µg/mL (≈ 5.82 µM)
EC50 (A549): 4.3 µg/mL (≈ 13.2 µM)
EC50 (HCT-8): 4.1 µg/mL (≈ 12.6 µM)
EC50 (PC-3): 8.2 µg/mL (≈ 25.1 µM)

COC1=C(C)C(=O)/C(=C(O)/C=C/c2ccc(OC)cc2)C(=O)C1(C)C
EC50 (A-431): 9.2 µg/mL (≈ 26.9 µM)
EC50 (1A9): 2.8 µg/mL (≈ 8.18 µM)
EC50 (HUVEC [1]): < 4 µg/mL
EC50 (KB [2]): 3.6 µg/mL (≈ 10.5 µM)
EC50 (HUVEC [3]): 2.5 µg/mL (≈ 7.3 µM)
EC50 (KB [4]): 2.9 µg/mL (≈ 8.47 µM)
EC50 (A549): 3 µg/mL (≈ 8.76 µM)
EC50 (HCT-8): 5.6 µg/mL (≈ 16.4 µM)
EC50 (PC-3): 18.2 µg/mL (≈ 53.2 µM)

CC1=C(O)C(C)(C)C(=O)C(C(=O)/C=C/c2ccccc2)=C1O
EC50 (A-431): 14 µg/mL (≈ 46.9 µM)
EC50 (1A9): 8 µg/mL (≈ 26.8 µM)
EC50 (HUVEC [1]): < 4 µg/mL
EC50 (KB [2]): 10.5 µg/mL (≈ 35.2 µM)
EC50 (HUVEC [3]): 2.1 µg/mL (≈ 7.04 µM)
EC50 (KB [4]): 6.5 µg/mL (≈ 21.8 µM)
EC50 (A549): 9 µg/mL (≈ 30.2 µM)
EC50 (HCT-8): 15.8 µg/mL (≈ 53 µM)
EC50 (PC-3): 17.8 µg/mL (≈ 59.7 µM)
